Reference: PubChem BioAssay AID602213 (Southern Research Specialized Biocontainment Screening …, 2012)
Active and inactive are the calls of the source.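 How the source made its calls: active means inhibition of 30% or more at any tested concentration; inactive means the rest.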

biological target: M1-family alanyl aminopeptidase PfA-M1 (Plasmodium falciparum 3D7); test: inhibition of malaria M1 alanyl aminopeptidase – biochemical, QFRET, H-Leu-NHMec substrate, set 2, dose response (AID 602213); settings: recombinant PfM1AAP, H-Leu-NHMec fluorogenic cleavage
Summary of the method: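 System: purified recombinant PfM1AAP, an M1-family alanyl aminopeptidase of Plasmodium falciparum / Also added: H-Leu-NHMec fluorogenic peptide substrate, 0.1 mM final / Compound: 10 concentrations, 0.2–100 µM, 1:2 steps / Times: 90 min reaction at room temperature / Signal: fluorescence of released NHMec, excitation 370 nm, emission 460 nm / Replication: triplicate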

| Compound | IC50 |
| --- | --- |
| O=C(NCc1ccc2c(c1)OCO2)C1CCN(S(=O)(=O)c2ccc(Br)s2)CC1 | 1.54 µM |
| O=C(NCc1ccc(Cl)cc1)C1CCN(S(=O)(=O)c2ccc(Br)s2)CC1 | 14.6 µM |
| O=C(NCc1ccccc1)C1CCN(S(=O)(=O)c2ccc(Br)s2)CC1 | 2.26 µM |
| O=C(NCc1ccc(F)cc1)C1CCN(S(=O)(=O)c2ccc(Br)s2)CC1 | 5.05 µM |

same assay, conditions: recombinant PfM1AAP, H-Leu-NHMec fluorogenic cleavage; at 100 µM (top of the series)

| Compound | inhibition |
| --- | --- |
| CC[C@H](C)[C@H](NS(=O)(=O)c1ccc(Br)s1)C(=O)NCc1ccc2c(c1)OCO2 | inactive |
| CC[C@H](C)[C@H](NC(=O)c1ccc(C(C)(C)C)cc1)C(=O)NCc1ccc2c(c1)OCO2 | inactive |
| CC[C@H](C)[C@H](NC(=O)c1ccc(C(C)(C)C)cc1)C(=O)NCc1ccc(Cl)cc1 | inactive |
| CC[C@H](C)[C@H](NS(=O)(=O)c1ccc(Br)s1)C(=O)NCc1ccc(Cl)cc1 | inactive |
